Source: PubChem (several laboratories)
Rows were chosen to be rich in hits. Some 3.5% of all compounds tested hit in one or more screens of this group.
FLuc act counter = affects firefly luciferase, flagging false hits in luciferase stimulation screens; P08659; ATPlite luciferase biochemical, luminescence, 10 min; 0 = ATP-free wells, 1 = DMSO control; activation factor at 10 µM; 200,000 tested, under 10 active; AID 1027;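 active = luciferase activation factor, scaled between plate controls, of at least 2 with compound at 10 µM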
Target sequence (P08659 whole entry, looked up): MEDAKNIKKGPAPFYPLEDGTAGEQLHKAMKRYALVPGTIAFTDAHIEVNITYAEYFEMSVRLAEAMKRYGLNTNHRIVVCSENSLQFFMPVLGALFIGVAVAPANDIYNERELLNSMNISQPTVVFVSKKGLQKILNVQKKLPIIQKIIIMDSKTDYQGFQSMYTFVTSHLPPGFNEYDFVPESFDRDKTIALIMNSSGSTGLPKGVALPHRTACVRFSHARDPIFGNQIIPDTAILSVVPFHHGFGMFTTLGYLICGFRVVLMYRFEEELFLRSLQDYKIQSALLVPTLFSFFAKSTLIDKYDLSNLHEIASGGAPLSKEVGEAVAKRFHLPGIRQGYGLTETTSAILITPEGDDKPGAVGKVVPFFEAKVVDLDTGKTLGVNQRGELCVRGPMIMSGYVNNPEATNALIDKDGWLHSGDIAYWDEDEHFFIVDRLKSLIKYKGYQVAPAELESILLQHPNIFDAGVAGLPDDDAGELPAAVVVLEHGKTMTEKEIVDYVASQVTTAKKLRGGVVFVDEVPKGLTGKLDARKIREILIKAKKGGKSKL
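System: Luciferase/luciferin detection reagent, cell-free biochemical luciferase assay | Medium: PBS buffer for ATP | Dosing: Test compounds dosed from 2 mM stocks in 100% DMSO | Timing: 10 min at ambient temperature | Signal: Luminescence measurement of luciferase light output | Evaluation: Luciferase activation, seen as luminescence increase over controls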
APP 5'UTR act = activates APP 5'UTR luciferase reporter. activation, % at 2 µM. 1% of 190,000 active. SH-SY5Y APP 5'UTR luciferase reporter, luminescence; zero percent = DMSO vehicle wells;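 active = activation above a set limit, based on mean plus 3 SD of controls, cut at about 140% in these data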
NF-kB expr up = compounds increasing NF-kB expression in human neuronal cells; AID 1239; fold change at 12.5 µM; 1.6% of 190,000 active; NF-kB reporter expression; hits give high values; in the data active = fold change above about 3.3
Pf gametocyte = inhibitors of late stage P. falciparum gametocyte viability | P. falciparum stage V gametocytes, ATP luminescence, 24 h | inhibition, % at 10.9 µM | 0.065% of 150,000 active | AID 743093;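 active = inhibition above the mean plus 3 SD of compounds within the control limits, set per campaign, cut at about 38% in these data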;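 also: 0% = DMSO wells and 100% = medium only without gametocytes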
STAT1 act = increases IFN-gamma driven STAT1 reporter signal. NIH 3T3 STAT1-luciferase reporter, luminescence; 100% = IFN-gamma alone, no compound. activation (% of control), % at 5.5 µM. 2.6% of 200,000 active;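 active = activation above the screen-wide mean activation plus 3 SD, cut at about 130% in these data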;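 also: raw ratio to IFN-gamma control signal so 100% means no change and 0% no light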
FLuc inh counter = counter-screen for luciferase assay inhibitors: firefly luciferase inhibition; P08659; ATPLite firefly luciferase biochemical luminescence, 10 min; 1.5% of 200,000 active; inhibition, % at 10 µM;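 active = inhibition above about 50% when tested at 10 µM, limit read from the data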
* hit, by the source's call; . = not tested or not shown.

SMILES	FLuc act counter	APP 5'UTR act	NF-kB expr up	Pf gametocyte	STAT1 act	FLuc inh counter
Cc1ccc(OCC(=O)Nc2cccc(-c3nnc(-c4ccccc4)o3)c2)cc1	0.8	96.8	2.27	.	143.1*	17.6
CN(CCc1cnn(C)c1)C(=O)CCc1nnc(CCCc2ccccc2)o1	1	-0.9	1.36	.	117.2	-2.3
O=[N+]([O-])c1ccc(Oc2ccc(C(F)(F)F)cn2)cc1	1	-7.8	1.42	8.4	141.7*	-3.4
Cc1ccc2nc(Cl)c(CN(C(=O)c3cnccn3)C3CCCCC3)cc2c1	1	5.4	0.85	.	104.4	-2.3
CCCCCOC(=O)NCC(O)c1ccccc1 (centres undefined)	0.9	104.6	2.85	-15.4	144.3*	8.7
O=C(c1ccccc1)c1cccs1	1	5.1	.	.	96.8	3.4
CCOC(=O)C(C)Sc1ncnc2c1nnn2-c1ccc(F)cc1 (centres undefined)	0.8	10.2	1.76	.	131.9*	16.0
Cc1ccc(/C=C/C(=O)c2ccccc2O)cc1	.	.	.	19.0	.	.
Cc1ccccc1C(=O)Nc1nnc(-c2ccco2)s1	0.6	140.8*	3.72*	5.9	58.6	41.8
O=C(Nc1nnc(-c2ccccc2F)s1)C1CCCO1 (centres undefined)	0.9	90.7	2.94	.	141.4*	13.8
Clc1cnc(N/N=C/c2cccs2)c(Cl)c1	0.8	69.6	2.05	.	133.9*	22.6
CC(C)c1nnc(NC(=O)c2sc3ccccc3c2Cl)s1	0.4	18.4	2.49	.	126.4	63.8*
CCN(CC)S(=O)(=O)c1ccc(C)c(NC(=O)COC(=O)c2ccc(C)c(S(=O)(=O)N3CCOCC3)c2)c1	1	.	1.43	-12.2	99.4	-3.5
CCN(CC)c1ccc(/C=C/c2nc3ccccc3s2)cc1	0.4	75.9	1.37	.	78.9	64.2*
O=C(OC1CO[C@H]2O[C@@H]1[C@H](OC(=O)c1ccccc1)[C@H]2OC(=O)c1ccccc1)c1ccccc1 (some centres undefined)	.	.	.	-1.4	.	.
COc1ccc(-c2cn3ccccc3n2)cc1OC	0.2	104.4	2.29	-0.7	129.5*	76.9*
CCCCN(Cc1ccco1)C(=O)Cn1ncc2c(=O)oc3ccc(C)cc3c21	1	-6.2	1.48	.	95.8	-3.1
Brc1cc2c(cc1/C=N/Nc1nc3ccccc3s1)OCO2	1	29.7	1.7	-0.2	131.9*	-1.7
c1ccc(Nc2nc(-c3cccs3)cs2)nc1	0.3	180.7*	9.59*	3.3	135.7*	68.1*
COc1ccc(C(=O)Nc2nnc(-c3cccs3)s2)cc1	0.9	46.7	3.34*	.	121.6	8.8
CCOC(=O)c1c(C)[nH]c(C2=NNC(=NC3CC3)SC2)c1C	0.3	157.6*	0.89	.	42.8	70.6*
O=C(N/N=C/c1cccc(O)c1)c1csc2ccccc12	0.9	13.6	1.55	-20.2	102.2	11.2
COC(=O)CC(=O)CSc1nc2c(cc1C#N)CCCCC2	0.8	38.2	4.97*	-17.8	117.6	20.2
COc1nc(C)ccc1-c1noc(-c2ccccn2)n1	0.3	23.7	4.22*	.	123.9	68.7*
Nc1ccccc1SCc1cn2ccccc2n1	0.7	88.3	1.01	-3.6	145.6*	30.1
SMILES	FLuc act counter	APP 5'UTR act	NF-kB expr up	Pf gametocyte	STAT1 act	FLuc inh counter
Cc1cc(=O)oc2c(C(=O)/C=C\c3cccs3)c(O)ccc12	1	1.9	1.7	-3.1	111.5	3.8
CS/C(N)=N/N=C/c1ccc([N+](=O)[O-])cc1	0.7	40.8	1.94	.	131.4*	34.7
COC(=O)C1=C(C)NC(=O)CC1c1cc(Br)ccc1F (centres undefined)	1	11.7	1.15	-16.7	95.0	-2.5
CCOC(=O)Cn1nc(-c2ccccc2)c2cnc3ccc(CC)cc3c21	1	-15.5	0.84	.	97.8	4.8
COc1cccc(/C=N/Nc2nc3ccccc3n3cnnc23)c1	1.1	-13.3	0.38	2.4	103.6	-8.6
c1ccc2c(CCNc3ncnc4nc[nH]c34)cccc2c1	0.9	10.8	0.84	6.9	102.1	7.5
O=C(NNC(=O)c1sccc1-n1cccc1)Nc1ccc(F)cc1	1	-5.3	1.04	17.7	104.3	-2.2
C=CCN1C(=O)C(CC(=O)Nc2ccc(OCCC)cc2)N(CCCN2CCN(Cc3ccccc3)CC2)C1=S (centres undefined)	1.1	3.2	0.94	-12.3	99.4	-6.4
Nc1c(Br)cc2oc(-c3ccccc3)nc2c1Br	0.8	100.5	3.35*	-9.9	111.8	20.1
O=C(N/N=C/c1ccccc1)c1n[nH]c2c1CCCC2	0.3	105.3	1	9.0	101.9	74.6*
CCCC(=O)Nc1nnc(SCC(=O)Nc2ccc3c(c2)OCCO3)s1	1	-17.8	1.25	6.0	96.0	1.6
CNC(=S)N/N=C/c1ccc(C(C)C)cc1	.	63.7	.	-7.2	129.4*	.
CN(C)CCCN=c1cc(-c2ccccc2)oc2ccc(Cl)cc12	0.9	128.6	1.5	0.8	148.2*	7.8
COc1cc(C(=O)Nc2ccncc2)c([N+](=O)[O-])cc1OC	.	.	.	10.6	.	.
COc1ccc(N/C(C)=C/C(=O)c2ccccc2)cc1	0.6	22.6	3.43*	-16.0	118.5	38.8
O=C(NC(=S)Nc1ccc(N2CCOCC2)cc1)c1cncc(Br)c1	1	15.7	1.15	.	91.8	-1.8
Nc1sc2c([n+]1CCCS(=O)(=O)[O-])CCCC2	1.1	0.8	0.87	9.0	95.5	-6.4
CCc1ccc(Nc2ncnc3nc[nH]c23)cc1	.	.	.	-9.2	.	.
CC1=C(C(=O)Nc2ccccc2C(F)(F)F)C(c2sccc2C)NC(=S)N1 (centres undefined)	1	-13.8	1.23	.	94.1	2.7
CC1CCc2nc3sc4c(c3c(N)c2C1)CCCC4 (centres undefined)	0.7	30.6	1.6	.	121.6	29.9
CC(=O)NC(CCS(C)(=O)=O)C(=O)Nc1c(C)cccc1C (centres undefined)	1	1.4	1	.	98.1	-3.6
Cc1cccc(NC(=O)CSc2nnc(CNC(=O)c3cccs3)o2)c1C	1.1	-6.6	0.93	5.6	98.6	-7.0
COc1ccc(C(C)NS(=O)(=O)Cc2ccccc2)cc1 (centres undefined)	.	.	.	-10.2	.	.
CCOC(=O)C1=C(C)N=c2s/c(=C\c3ccc(O)c([N+](=O)[O-])c3)c(=O)n2C1c1ccccc1OC (centres undefined)	.	.	.	-8.1	.	.
O=C(NCCCn1ccnc1)c1ccc(S(=O)(=O)N2CCOCC2)cc1	1.1	-6.3	3.97*	.	99.0	-5.1
SMILES	FLuc act counter	APP 5'UTR act	NF-kB expr up	Pf gametocyte	STAT1 act	FLuc inh counter
CCN(CCNCC(O)COCc1ccc(Cl)cc1)c1cccc(C)c1 (centres undefined)	1	0.0	1.03	19.9	103.3	-4.6
O=C(COc1ccccc1C(=O)Nc1ccccc1)NCCc1ccccc1	0.4	-2.0	0.91	5.7	94.9	57.4*
O=C(Nc1ccc(N2CCOCC2)c([N+](=O)[O-])c1)c1ccco1	0.9	30.3	1.79	-15.4	131.9*	12.2
CCc1ccc2oc(-c3cc(N)ccc3Cl)nc2c1	0.4	160.0*	2	.	131.3*	56.5*
CC(C)CCn1cnc2c(cnn2-c2ccc(F)cc2)c1=O	1	17.8	1.84	.	130.1*	3.1
O=C(N/N=C/C=C/c1ccccc1[N+](=O)[O-])c1cccs1	1	8.7	4.24*	4.4	108.8	3.5
